Activity calls are given as the source filed them. The calls are words filed in the database; no cut-off is given here.
test system: Calu-6; experiment: Cytotoxicity against human Calu6 cells expressing VIPR1 in presence of 2% serum; format: functional, cell-based
Summary of the method: (§1)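 Cell proliferation in H727, H1299 and Calu6 lines, chosen for high VIPR1 expression. Medium held 2% serum to limit albumin sequestration. Compounds were tested at concentrations up to 10 µM.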

Structure (SMILES) | Activity
N#Cc1c(NC(=O)COc2ccccc2)sc2c1CCCC2 | inactive
N#Cc1c(NC(=O)CC2Cc3ccccc3O2)sc2c1CCCC2 (stereo not given) | inactive
N#Cc1c(NC(=O)C2Cc3ccccc3C2)sc2c1CCCC2 | inactive
CC(=O)Nc1sc2c(c1C#N)CCCC2 | inactive
Cc1ccccc1CCC(=O)Nc1sc2c(c1C#N)CCCC2 | inactive

test system: NCI-H1299; experiment: Cytotoxicity against human NCI-H1299 cells expressing VIPR1 in presence of 2% serum; format: functional, cell-based; summary of the method: as §1

Structure (SMILES) | Activity
N#Cc1c(NC(=O)COc2ccccc2)sc2c1CCCC2 | inactive
N#Cc1c(NC(=O)CC2Cc3ccccc3O2)sc2c1CCCC2 (stereo not given) | inactive
N#Cc1c(NC(=O)C2Cc3ccccc3C2)sc2c1CCCC2 | inactive
CC(=O)Nc1sc2c(c1C#N)CCCC2 | inactive
Cc1ccccc1CCC(=O)Nc1sc2c(c1C#N)CCCC2 | inactive

test system: NCI-H727; experiment: Cytotoxicity against human NCI-H727 cells expressing VIPR1 in presence of 2% serum; format: functional, cell-based; summary of the method: as §1

Structure (SMILES) | Activity
N#Cc1c(NC(=O)COc2ccccc2)sc2c1CCCC2 | inactive
N#Cc1c(NC(=O)CC2Cc3ccccc3O2)sc2c1CCCC2 (stereo not given) | inactive
N#Cc1c(NC(=O)C2Cc3ccccc3C2)sc2c1CCCC2 | inactive
CC(=O)Nc1sc2c(c1C#N)CCCC2 | inactive
Cc1ccccc1CCC(=O)Nc1sc2c(c1C#N)CCCC2 | inactive

test system: Calu-6; experiment: Cytotoxicity against human Calu6 cells expressing VIPR1 up to 10 uM in presence of 2% serum; format: functional, cell-based; summary of the method: as §1

Structure (SMILES) | Activity
CC(C)c1cc(C(C)(C)C)cc(-c2cccc(N(C)C)c2)c1CO | inactive
CC(C)c1cc(C(C)(C)C)cc(-c2ccccc2-c2ccccc2)c1CO | inactive
CSc1cccc(-c2cc(C(C)(C)C)cc(C(C)C)c2CO)c1 | inactive
CC(C)c1cc(C(C)(C)C)cc(-c2cccc(C(F)(F)F)c2)c1CO | inactive
CC(C)c1cc(C(C)(C)C)cc(-c2cccc(Cl)c2)c1CO | inactive
CC(C)c1cc(C(C)(C)C)cc(-c2cccc3ccccc23)c1CO | inactive
COc1ccc(-c2cc(C(C)(C)C)cc(C(C)C)c2CO)cc1 | inactive
CC(C)c1cc(C(C)(C)C)cc(-c2cccc(C#N)c2)c1CO | inactive
Cc1ccccc1-c1cc(C(C)(C)C)cc(C(C)C)c1CO | inactive
Cc1ccc(-c2cc(C(C)(C)C)cc(C(C)C)c2CO)cc1 | inactive
CC(C)c1cc(C(C)(C)C)cc(-c2ccc(-c3ccccc3)cc2)c1CO | inactive
COc1ccccc1-c1cc(C(C)(C)C)cc(C(C)C)c1CO | inactive
CC(C)c1cc(C(C)(C)C)cc(-c2cccc(-c3ccccc3)c2)c1CO | inactive

test system: NCI-H1299; experiment: Cytotoxicity against human NCI-H1299 cells expressing VIPR1 up to 10 uM in presence of 2% serum; format: functional, cell-based; summary of the method: as §1

Structure (SMILES) | Activity
CC(C)c1cc(C(C)(C)C)cc(-c2cccc(N(C)C)c2)c1CO | inactive
CC(C)c1cc(C(C)(C)C)cc(-c2ccccc2-c2ccccc2)c1CO | inactive
CSc1cccc(-c2cc(C(C)(C)C)cc(C(C)C)c2CO)c1 | inactive
CC(C)c1cc(C(C)(C)C)cc(-c2cccc(C(F)(F)F)c2)c1CO | inactive
CC(C)c1cc(C(C)(C)C)cc(-c2cccc(Cl)c2)c1CO | inactive
CC(C)c1cc(C(C)(C)C)cc(-c2cccc3ccccc23)c1CO | inactive
COc1ccc(-c2cc(C(C)(C)C)cc(C(C)C)c2CO)cc1 | inactive
CC(C)c1cc(C(C)(C)C)cc(-c2cccc(C#N)c2)c1CO | inactive
Cc1ccccc1-c1cc(C(C)(C)C)cc(C(C)C)c1CO | inactive
Cc1ccc(-c2cc(C(C)(C)C)cc(C(C)C)c2CO)cc1 | inactive
CC(C)c1cc(C(C)(C)C)cc(-c2ccc(-c3ccccc3)cc2)c1CO | inactive
COc1ccccc1-c1cc(C(C)(C)C)cc(C(C)C)c1CO | inactive
CC(C)c1cc(C(C)(C)C)cc(-c2cccc(-c3ccccc3)c2)c1CO | inactive

test system: NCI-H727; experiment: Cytotoxicity against human NCI-H727 cells expressing VIPR1 up to 10 uM in presence of 2% serum; format: functional, cell-based; summary of the method: as §1

Structure (SMILES) | Activity
CC(C)c1cc(C(C)(C)C)cc(-c2cccc(N(C)C)c2)c1CO | inactive
CC(C)c1cc(C(C)(C)C)cc(-c2ccccc2-c2ccccc2)c1CO | inactive
CSc1cccc(-c2cc(C(C)(C)C)cc(C(C)C)c2CO)c1 | inactive
CC(C)c1cc(C(C)(C)C)cc(-c2cccc(C(F)(F)F)c2)c1CO | inactive
CC(C)c1cc(C(C)(C)C)cc(-c2cccc(Cl)c2)c1CO | inactive
CC(C)c1cc(C(C)(C)C)cc(-c2cccc3ccccc23)c1CO | inactive
COc1ccc(-c2cc(C(C)(C)C)cc(C(C)C)c2CO)cc1 | inactive
CC(C)c1cc(C(C)(C)C)cc(-c2cccc(C#N)c2)c1CO | inactive
Cc1ccccc1-c1cc(C(C)(C)C)cc(C(C)C)c1CO | inactive
Cc1ccc(-c2cc(C(C)(C)C)cc(C(C)C)c2CO)cc1 | inactive
CC(C)c1cc(C(C)(C)C)cc(-c2ccc(-c3ccccc3)cc2)c1CO | inactive
COc1ccccc1-c1cc(C(C)(C)C)cc(C(C)C)c1CO | inactive
CC(C)c1cc(C(C)(C)C)cc(-c2cccc(-c3ccccc3)c2)c1CO | inactive

target: T1, Vasoactive intestinal polypeptide receptor 1 (Rattus norvegicus) (UniProt P30083); experiment: Displacement of [125I]VIP from vasoactive intestinal peptide receptor 1 in rat RKE cell membrane after 3 hrs by TopCount assay; format: cell membranes
T1 sequence (whole entry): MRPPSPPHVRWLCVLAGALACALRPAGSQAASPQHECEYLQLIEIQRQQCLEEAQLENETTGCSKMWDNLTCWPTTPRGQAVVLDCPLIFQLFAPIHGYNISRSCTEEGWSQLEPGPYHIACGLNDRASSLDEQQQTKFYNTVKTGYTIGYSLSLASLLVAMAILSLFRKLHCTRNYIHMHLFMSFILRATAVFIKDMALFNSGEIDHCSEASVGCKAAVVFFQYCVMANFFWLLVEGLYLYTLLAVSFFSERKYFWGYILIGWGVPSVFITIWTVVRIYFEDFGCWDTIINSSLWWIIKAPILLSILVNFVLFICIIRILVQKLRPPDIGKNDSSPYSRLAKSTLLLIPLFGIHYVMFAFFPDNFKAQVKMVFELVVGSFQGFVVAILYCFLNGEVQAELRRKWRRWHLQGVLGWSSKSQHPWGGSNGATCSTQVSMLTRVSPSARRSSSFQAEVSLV
Summary of the method: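 Membranes from RKE-VIPR cells, 5 µg/well final, preincubated 10 min at room temperature with wheat germ agglutinin-coated PVT beads in 50 mM HEPES, 5 mM MgCl2, 1 mM CaCl2, 0.1% BSA. IC50 taken from a four-parameter logistic fit after subtracting nonspecific binding, defined with excess VIP.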

Structure (SMILES) | Activity
CC(C)c1cc(C(C)(C)C)cc(-c2cccc(N(C)C)c2)c1CO | Active
CC(C)c1cc(C(C)(C)C)cc(-c2ccccc2-c2ccccc2)c1CO | Active
CSc1cccc(-c2cc(C(C)(C)C)cc(C(C)C)c2CO)c1 | Active
CC(C)c1cc(C(C)(C)C)cc(-c2cccc(C(F)(F)F)c2)c1CO | Active
CC(C)c1cc(C(C)(C)C)cc(-c2cccc(Cl)c2)c1CO | Active
CC(C)c1cc(C(C)(C)C)cc(-c2cccc3ccccc23)c1CO | Active
COc1ccc(-c2cc(C(C)(C)C)cc(C(C)C)c2CO)cc1 | Active
CC(C)c1cc(C(C)(C)C)cc(-c2cccc(C#N)c2)c1CO | Active
Cc1ccccc1-c1cc(C(C)(C)C)cc(C(C)C)c1CO | Active
Cc1ccc(-c2cc(C(C)(C)C)cc(C(C)C)c2CO)cc1 | Active
CC(C)c1cc(C(C)(C)C)cc(-c2ccc(-c3ccccc3)cc2)c1CO | Active
COc1ccccc1-c1cc(C(C)(C)C)cc(C(C)C)c1CO | Active
CC(C)c1cc(C(C)(C)C)cc(-c2cccc(-c3ccccc3)c2)c1CO | Active
N#Cc1c(NC(=O)COc2ccccc2)sc2c1CCCC2 | Active
N#Cc1c(NC(=O)CC2Cc3ccccc3O2)sc2c1CCCC2 (stereo not given) | Active
N#Cc1c(NC(=O)C2Cc3ccccc3C2)sc2c1CCCC2 | Active
CC(=O)Nc1sc2c(c1C#N)CCCC2 | Active
Cc1ccccc1CCC(=O)Nc1sc2c(c1C#N)CCCC2 | Active

target: T2, Vasoactive intestinal polypeptide receptor 1 (Rattus norvegicus, UniProt P30083); experiment: Antagonist activity at vasoactive intestinal peptide receptor 1 in rat RKE cells assessed as inhibition of VIP-induced intracellular cAMP accumulation incubated for 15 mins prior to VIP-stimulation measured after 30 mins by HTRF assay
T2 sequence (P30083 whole entry): T1 sequence (whole entry)

Structure (SMILES) | IC50 [nM]
CC(C)c1cc(C(C)(C)C)cc(-c2cccc(N(C)C)c2)c1CO | 310
CC(C)c1cc(C(C)(C)C)cc(-c2ccccc2-c2ccccc2)c1CO | 3200
CSc1cccc(-c2cc(C(C)(C)C)cc(C(C)C)c2CO)c1 | 170
CC(C)c1cc(C(C)(C)C)cc(-c2cccc(C(F)(F)F)c2)c1CO | > 50000
CC(C)c1cc(C(C)(C)C)cc(-c2cccc(Cl)c2)c1CO | 100
CC(C)c1cc(C(C)(C)C)cc(-c2cccc3ccccc23)c1CO | 180
COc1ccc(-c2cc(C(C)(C)C)cc(C(C)C)c2CO)cc1 | 1300
CC(C)c1cc(C(C)(C)C)cc(-c2cccc(C#N)c2)c1CO | > 50000
Cc1ccccc1-c1cc(C(C)(C)C)cc(C(C)C)c1CO | > 50000
Cc1ccc(-c2cc(C(C)(C)C)cc(C(C)C)c2CO)cc1 | 300
CC(C)c1cc(C(C)(C)C)cc(-c2ccc(-c3ccccc3)cc2)c1CO | 680
COc1ccccc1-c1cc(C(C)(C)C)cc(C(C)C)c1CO | 820
CC(C)c1cc(C(C)(C)C)cc(-c2cccc(-c3ccccc3)c2)c1CO | 210
N#Cc1c(NC(=O)COc2ccccc2)sc2c1CCCC2 | 9100
N#Cc1c(NC(=O)CC2Cc3ccccc3O2)sc2c1CCCC2 (stereo not given) | 3800
N#Cc1c(NC(=O)C2Cc3ccccc3C2)sc2c1CCCC2 | 17000
CC(=O)Nc1sc2c(c1C#N)CCCC2 | 13000
Cc1ccccc1CCC(=O)Nc1sc2c(c1C#N)CCCC2 | 11000
